Assay results published in ChEMBL document CHEMBL4725283, “Selective Peptidomimetic Inhibitors of NTMT1/2: Rational Design, Synthesis, Characterization, and Crystallographic Studies” (J Med Chem, 2020).
pKd: −log10 of the molar value. Active and inactive are the calls of the source. The rule behind the calls is not given here.

Tests used:
[1] = biological target: T1, N-terminal Xaa-Pro-Lys N-methyltransferase 1 (Homo sapiens) (UniProt Q9BV86); assay: Competitive inhibition of recombinant human full-length His6-tagged NTMT1 (1 to 222 residues) expressed in Escherichia coli BL21-CodonPlus(DE3)-RIL competent cells pre-incubated for 10 mins in presence of fixed SAM and SAHH before varying levels of RCC1-6 addition and measured after 15 mins by fluorescence based SAHH-coupled assay; settings: time 25.0 min
T1 sequence (whole entry): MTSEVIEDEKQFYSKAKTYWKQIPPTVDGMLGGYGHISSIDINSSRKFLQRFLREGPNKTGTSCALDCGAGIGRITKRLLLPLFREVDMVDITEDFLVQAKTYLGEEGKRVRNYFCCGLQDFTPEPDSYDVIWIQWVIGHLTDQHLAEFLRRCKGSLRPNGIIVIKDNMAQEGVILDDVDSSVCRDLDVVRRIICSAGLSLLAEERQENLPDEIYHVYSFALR
Outline: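 After 10 min at 37 °C, started with RCC1-6 at 0.5, 1, 1.5, 2, 4 or 8 µM. Read Ex 370/Em 500 nm for 15 min at 37 °C. Triplicate IC50 at each level plotted against [RCC1-6]/Km.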

[2] = Drug penetration in human HCT116 cells at 100 uM by MALDI-MS analysis; assay type: ADME, cell-based; settings: hct-116, 100 µM
Outline: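 HCT116 cells in McCoy's 5A with 10% FBS and 1% antibiotic-antimycotic, seeded at 0.1 × 10^6 cells/mL in 24-well plates and held overnight at 37 °C, 5% CO2. Compound added for the specified time, with TAT peptide as control. Cells washed three times with PBS, lysed by two snap-freezes in liquid nitrogen, and the lysate checked for compound by MALDI with DHB matrix.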

[3] = biological target: N-terminal Xaa-Pro-Lys N-methyltransferase 2 (Homo sapiens, UniProt Q5VVY1); assay: Binding affinity to recombinant human full-length His6-tagged NTMT2 by ITC assay
N-terminal Xaa-Pro-Lys N-methyltransferase 2, sequence (Q5VVY1 whole entry): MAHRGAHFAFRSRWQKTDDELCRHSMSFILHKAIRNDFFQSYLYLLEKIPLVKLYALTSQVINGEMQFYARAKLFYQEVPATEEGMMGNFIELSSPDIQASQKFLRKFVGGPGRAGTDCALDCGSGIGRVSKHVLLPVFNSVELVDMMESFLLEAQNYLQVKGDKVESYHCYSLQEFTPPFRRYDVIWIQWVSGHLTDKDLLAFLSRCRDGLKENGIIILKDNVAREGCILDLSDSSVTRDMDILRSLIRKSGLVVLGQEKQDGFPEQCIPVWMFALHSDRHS
Outline: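 ITC at 25 °C. Purified protein (NTMT1 for line 1, NTMT2 for line 2) in 20 mM Tris-HCl pH 7.5, 150 mM NaCl, 0.5 mM TCEP at 30–50 µM final. Compound at 0.5–1 mM in the same buffer, titrated in as 26 injections of 10 µl, 180 s apart, reference power 15 µcal/sec.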

[4] = organism: Homo sapiens; assay: Selectivity for human NTMT1 over human DNMT1 at 100 uM
Outline: (§1)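 Panel of 41 PKMTs, PRMTs, DNMTs and NTMT1/2, tested at 100 µM compound in duplicate (n=2).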

[5] = organism: Homo sapiens; assay: Selectivity for human NTMT1 over human DOT1L at 100 uM; outline: as §1
[6] = organism: Homo sapiens; assay: Selectivity for human NTMT1 over human EZH2 complex at 100 uM; outline: as §1
[7] = organism: Homo sapiens; assay: Selectivity for human NTMT1 over human EZH2 complex Y641F mutant at 100 uM; outline: as §1
[8] = organism: Homo sapiens; assay: Selectivity for human NTMT1 over human G9a at 100 uM; outline: as §1
[9] = organism: Homo sapiens; assay: Selectivity for human NTMT1 over human GLP at 100 uM; outline: as §1
[10] = organism: Homo sapiens; assay: Selectivity for human NTMT1 over human MLL4 complex at 100 uM; outline: as §1
[11] = organism: Homo sapiens; assay: Selectivity for human NTMT1 over human NSD2 T1150A mutant at 100 uM; outline: as §1
[12] = organism: Homo sapiens; assay: Selectivity for human NTMT1 over human PRDM9 at 100 uM; outline: as §1
[13] = organism: Homo sapiens; assay: Selectivity for human NTMT1 over human PRDMT5/MEP50 complex at 100 uM; outline: as §1
[14] = organism: Homo sapiens; assay: Selectivity for human NTMT1 over human PRDMT7 at 100 uM; outline: as §1
[15] = organism: Homo sapiens; assay: Selectivity for human NTMT1 over human SET7/9 at 100 uM; outline: as §1
[16] = organism: Homo sapiens; assay: Selectivity for human NTMT1 over human SUV39H1 at 100 uM
Outline: (§2)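 Single-point panel screen against 41 PKMTs, PRMTs, DNMTs and NTMT1/2. Each compound was tested at 100 µM, in duplicate (n=2).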

[17] = organism: Homo sapiens; assay: Selectivity for human NTMT1 over human SUV39H at 100 uM; outline: as §1
[18] = organism: Homo sapiens; assay: Selectivity for human NTMT2 over human ASH1L at 100 uM; outline: as §2
[19] = organism: Homo sapiens; assay: Selectivity for human NTMT2 over human DNMT3a at 100 uM; outline: as §2
[20] = organism: Homo sapiens; assay: Selectivity for human NTMT2 over human DOT1L at 100 uM; outline: as §2
[21] = organism: Homo sapiens; assay: Selectivity for human NTMT2 over human EZH1 complex at 100 uM; outline: as §2
[22] = organism: Homo sapiens; assay: Selectivity for human NTMT2 over human EZH2 complex at 100 uM; outline: as §2
[23] = organism: Homo sapiens; assay: Selectivity for human NTMT2 over human EZH2 complex Y641F mutant at 100 uM; outline: as §2
[24] = organism: Homo sapiens; assay: Selectivity for human NTMT2 over human G9a at 100 uM; outline: as §2
[25] = organism: Homo sapiens; assay: Selectivity for human NTMT2 over human MLL2 complex at 100 uM; outline: as §2
[26] = organism: Homo sapiens; assay: Selectivity for human NTMT2 over human NSD2 at 100 uM; outline: as §2
[27] = organism: Homo sapiens; assay: Selectivity for human NTMT2 over human NSD2 T1150A mutant at 100 uM; outline: as §2
[28] = organism: Homo sapiens; assay: Selectivity for human NTMT2 over human PRDMT1 at 100 uM; outline: as §2
[29] = organism: Homo sapiens; assay: Selectivity for human NTMT2 over human PRDMT5 at 100 uM; outline: as §2
[30] = organism: Homo sapiens; assay: Selectivity for human NTMT2 over human PRDMT6 at 100 uM; outline: as §2
[31] = organism: Homo sapiens; assay: Selectivity for human NTMT2 over human PRDMT7 at 100 uM; outline: as §2
[32] = organism: Homo sapiens; assay: Selectivity for human NTMT2 over human SET7/9 at 100 uM; outline: as §2
[33] = organism: Homo sapiens; assay: Selectivity for human NTMT2 over human SMYD1 at 100 uM; outline: as §2
[34] = organism: Homo sapiens; assay: Selectivity for human NTMT2 over human SUV39H at 100 uM; outline: as §2
[35] = organism: Homo sapiens; assay: Selectivity for human NTMT2 over human SUV420H1TV2 at 100 uM; outline: as §2

inhibition [1]: Active | Drug uptake [2]: Not Active | pKd [3]: 5.43 | Selectivity ratio [4]: > 100 | Selectivity ratio [5]: > 100 | Selectivity ratio [6]: > 100 | Selectivity ratio [7]: > 100 | Selectivity ratio [8]: > 100 | Selectivity ratio [9]: > 100 | Selectivity ratio [10]: > 100 | Selectivity ratio [11]: > 100 | Selectivity ratio [12]: > 100 | Selectivity ratio [13]: > 100 | Selectivity ratio [14]: > 100 | Selectivity ratio [15]: > 100 | Selectivity ratio [16]: > 100 | Selectivity ratio [17]: > 100 | Selectivity ratio [18]: > 100 | Selectivity ratio [19]: > 100 | Selectivity ratio [20]: > 100 | Selectivity ratio [21]: > 100 | Selectivity ratio [22]: > 100 | Selectivity ratio [23]: > 100 | Selectivity ratio [24]: > 100 | Selectivity ratio [25]: > 100 | Selectivity ratio [26]: > 100 | Selectivity ratio [27]: > 100 | Selectivity ratio [28]: > 100 | Selectivity ratio [29]: > 100 | Selectivity ratio [30]: > 100 | Selectivity ratio [31]: > 100 | Selectivity ratio [32]: > 100 | Selectivity ratio [33]: > 100 | Selectivity ratio [34]: > 100 | Selectivity ratio [35]: > 100
Structure (SMILES): N=C(N)NCCC[C@H](NC(=O)[C@H](CCCCN)NC(=O)[C@@H]1CCCN1C(=O)Cc1ccc(O)cc1)C(N)=O
